Results reported in ChEMBL document CHEMBL4425108, “A Selective and Slowly Reversible Inhibitor of l-Type Amino Acid Transporter 1 (LAT1) Potentiates Antiproliferative Drug Efficacy in Cancer Cells” (J Med Chem, 2016).
Activity calls are given as the source filed them. The rule behind the calls is not given here.

Assays:
MCF7 [1] = experiment: Antiproliferative activity against human MCF7 cells assessed as reduction in cell viability at 100 measured after 72 hrs by resazurin dye-based fluorimetric analysis; format: functional
In short: (§1)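 MCF-7 cells were seeded at 2 × 10^4 cells/well on collagen-coated plates and treated one day later. Agents were given alone or combined (25 or 100 µM with 100 µM partner drug) in growth medium for 3 days. Viability was read daily by resazurin fluorescence (ex 560/em 590 nm) and expressed relative to untreated controls.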

MCF7 [2] = experiment: Antiproliferative activity against human MCF7 cells assessed as reduction in cell viability measured after 72 hrs by resazurin dye-based fluorimetric analysis; format: functional; details: for IC50: MCF7, 72 h; in short: as §1
MCF7 [3] = experiment: Antiproliferative activity against human MCF7 cells assessed as reduction in cell viability at 100 measured after 24 hrs by resazurin dye-based fluorimetric analysis; format: functional; in short: as §1
MCF7 [4] = experiment: Antiproliferative activity against human MCF7 cells assessed as reduction in cell viability at 100 measured after 48 hrs by resazurin dye-based fluorimetric analysis; format: functional; in short: as §1
[5] = molecular target: T1, Large neutral amino acids transporter small subunit 1 (Homo sapiens, UniProt Q01650); experiment: Inhibition of LAT1 in human MCF7 cells assessed as potentiation of cisplatin-induced antiproliferative activity by measuring reduction in cell viability at 100 uM measured after 72 hrs by resazurin dye-based fluorimetric analysis
In short: (§2)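 MCF-7 cells seeded 2 × 10^4/well on collagen-coated plates, treated one day later in growth medium with inhibitor (25 or 100 µM) plus bestatin or cisplatin (100 µM) for up to 3 days. Viability read daily by resazurin fluorescence (ex 560/em 590 nm). Viability is treated relative to untreated control. Mean ± SD, n=3.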

[6] = molecular target: T1, Large neutral amino acids transporter small subunit 1; experiment: Inhibition of LAT1 in human MCF7 cells assessed as potentiation of bestatin-induced antiproliferative activity by measuring reduction in cell viability at 100 uM measured after 24 hrs by resazurin dye-based fluorimetric analysis; in short: as §2
[7] = molecular target: T1, Large neutral amino acids transporter small subunit 1; experiment: Inhibition of LAT1 in human MCF7 cells assessed as potentiation of cisplatin-induced antiproliferative activity by measuring reduction in cell viability at 100 uM measured after 24 hrs by resazurin dye-based fluorimetric analysis; in short: as §2
[8] = molecular target: T1, Large neutral amino acids transporter small subunit 1; experiment: Potency index, ratio of IC50 for 2-amino-2-norbornanecarboxylic acid to IC50 for test compound for inhibition of [14C]-L-leucine uptake at LAT1 in human MCF7 cells; format: cell-based
[9] = molecular target: T1, Large neutral amino acids transporter small subunit 1; experiment: Competitive inhibition of [14C]-L-leucine uptake at LAT1 in human MCF7 cells preincubated for 5 mins followed by addition of substrate measured during 5 mins by liquid scintillation counting; format: cell-based
[10] = molecular target: T1, Large neutral amino acids transporter small subunit 1; experiment: Inhibition of LAT1 in human MCF7 cells assessed as potentiation of bestatin-induced antiproliferative activity by measuring reduction in cell viability at 100 uM measured after 72 hrs by resazurin dye-based fluorimetric analysis; in short: as §2
[11] = molecular target: T1, Large neutral amino acids transporter small subunit 1; experiment: Inhibition of LAT1 in human MCF7 cells assessed as potentiation of cisplatin-induced antiproliferative activity by measuring reduction in cell viability at 100 uM measured after 48 hrs by resazurin dye-based fluorimetric analysis; in short: as §2
[12] = molecular target: T1, Large neutral amino acids transporter small subunit 1; experiment: Drug uptake in human MCF7 cells assessed as LAT1 mediated drug transport per mg of protein at 100 uM after 30 mins by HPLC analysis; format: ADME, cell-based; details: mcf7, 0.5 h
In short: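 MCF-7 monolayers were incubated with 100 µM compound in HBSS at 37 °C for 5 or 30 min. Cells got three washes with ice-cold or warm (37 °C) HBSS; in the warm 30 min arm they were washed after 5 min and again after 30 min. Lysates (0.1 M NaOH) were quantified by HPLC-UV against a spiked lysate standard curve and normalised to protein (Bio-Rad assay).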

[13] = molecular target: T1, Large neutral amino acids transporter small subunit 1; experiment: Inhibition of LAT1 in human MCF7 cells assessed as potentiation of bestatin-induced antiproliferative activity by measuring reduction in cell viability at 100 uM measured after 48 hrs by resazurin dye-based fluorimetric analysis; in short: as §2
[14] = molecular target: T1, Large neutral amino acids transporter small subunit 1; experiment: Inhibition of [14C]-L-leucine uptake at LAT1 in human YD-38 cells after 1 hr by liquid scintillation counting; format: cell-based
[15] = Growth inhibition of human YD38 cells measured after 4 days by MTT assay; format: functional; details: 96 h
HT-29 = experiment: Growth inhibition of human HT-29 cells measured after 96 hrs by Coulter counter based cell counting method; format: functional; details: HT-29, 96 h
[16] = Ratio of IC50 for human HT-29 cells to IC50 for leucine uptake at LAT1 in human HT-29 cells
[17] = Ratio of IC50 for human YD-38 cells to IC50 for leucine uptake at LAT1 in human YD-38 cells

T1 sequence (Q01650 whole entry): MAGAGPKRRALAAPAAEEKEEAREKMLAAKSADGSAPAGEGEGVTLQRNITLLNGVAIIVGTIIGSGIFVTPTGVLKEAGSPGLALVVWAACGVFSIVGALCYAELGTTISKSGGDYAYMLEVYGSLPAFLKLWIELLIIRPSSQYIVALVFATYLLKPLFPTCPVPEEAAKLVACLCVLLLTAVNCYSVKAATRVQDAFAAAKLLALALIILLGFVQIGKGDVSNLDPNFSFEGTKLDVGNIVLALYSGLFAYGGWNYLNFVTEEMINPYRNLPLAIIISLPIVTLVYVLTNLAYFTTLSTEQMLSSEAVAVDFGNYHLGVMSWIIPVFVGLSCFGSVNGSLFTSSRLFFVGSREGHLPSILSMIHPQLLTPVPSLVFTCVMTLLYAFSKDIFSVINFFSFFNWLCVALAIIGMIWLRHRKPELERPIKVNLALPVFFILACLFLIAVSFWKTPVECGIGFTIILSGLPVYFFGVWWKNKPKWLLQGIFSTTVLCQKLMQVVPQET

| SMILES | Activity (MCF7 [1]) | Activity (MCF7 [2]) | IC50 (MCF7 [2]) | Activity (MCF7 [3]) | Activity (MCF7 [4]) | Activity [5] | Activity [6] | Activity [7] | Ratio IC50 [8] | IC50 [9] | Activity [10] | Activity [11] | Drug uptake [12] | Activity [13] | IC50 [14] | IC50 [15] | IC50 (HT-29) | Ratio IC50 [16] | Ratio IC50 [17] |
| --- | --- | --- | --- | --- | --- | --- | --- | --- | --- | --- | --- | --- | --- | --- | --- | --- | --- | --- | --- |
| CC(C)C[C@H](NC(=O)[C@@H](O)[C@H](N)Cc1ccccc1)C(=O)O [UBENIMEX] | inactive | Dose-dependent effect | 541 µM | 3.4% | 7.5% | – | – | – | – | – | – | – | – | – | – | – | – | – | – |
| NC1(C(=O)O)CC2CCC1C2 (centres undefined) | 24.1% | Dose-dependent effect | 362 µM | 13.9% | inactive | 42.7% | 30.8% | 35.9% | 6 to 6.2 | 112 µM | 3.13% | inactive | 11.9 nmol/mg | inactive | – | – | – | – | – |
| Nc1cc(COc2c(Cl)cc(C[C@H](N)C(=O)O)cc2Cl)c2oc(-c3ccccc3)nc2c1 | – | – | – | – | – | – | – | – | – | – | – | – | – | – | 0.79 µM | 69 µM | 4.1 µM | 68 - 87 | 68 - 87 |
